Test results published in the RNAGym collection of RNA variant scans (doi:10.1126/science.aae0568).
Fewer inactive variants are shown than the library holds.

B1: tRNA (parent)
chain: GUUCCGUUGGCGUAAUGGUAACGCGUCUCCCUCCUAAGGAGAAGACUGCGGGUUCGAGUCCCGUACGGAACG

Variants of: B1
Assay: yeast fitness relative to wild type (ratio to wild type); higher = fitter; tRNA-Arg(CCU), competitive growth, 37 C, YPD
How it was run: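 A pool of Saccharomyces cerevisiae strains, each with a tRNA-Arg(CCU) gene variant at the native genomic locus, was competed in YPD at 37°C for 24 hours across six parallel replicates. The variants had been chemically synthesised at a 3% per-site mutation rate over 69 sites, and gene amplicons before and after competition were read by 100-nucleotide paired-end sequencing. Darwinian fitness relative to wild type rested on changes in genotype frequencies. Genotypes required ≥ 100 starting reads, and estimates < 0.5 were set to 0.5.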

Point of comparison: C4G C49U U59C, yeast fitness 0.576. Against it:
- C4G G17A G63A C66U — lower, ≤ 0.5
- C4G C22A — higher, 0.767
- C4G U7C C33G G52A — higher, 0.652
- C4G C22G C24U G41A — lower, ≤ 0.5
- C4G G23C — higher, 0.587
- C4G C11A G17A A20G C27U A43U C49G — lower, ≤ 0.5
- C4G C5U A43G — lower, ≤ 0.5
- C4U C11A A37C C66A — lower, 0.535
- C4U C11A G12A U28C G44C — lower, ≤ 0.5
- C4G G68C — higher, 0.971
- C4G G68U — higher, 0.865
- C4G A15C C30A A42C G56A A57U — lower, ≤ 0.5
- C4G U8C A37U A42C C66G — lower, ≤ 0.5
- C4U A14G A36C C46G C62U — lower, ≤ 0.5
- C4G C34U U35G A57G — lower, ≤ 0.5
- C4U A42G G58A — higher, 0.717
- C4U A21C C31A G56C — lower, ≤ 0.5
- C4U A43G G68C — lower, 0.553
- C4U C11G G51A U59A C62G — lower, ≤ 0.5
- C4G C11G U19C G23C U28G C61G — lower, ≤ 0.5
- C4G U8C U16A A21C C24G A37U C55U C62U A69U — lower, ≤ 0.5
- C4U A45U G68C — higher, 0.7
- C4G G51U — higher, 0.654
- C4U A45G — higher, 0.856
- C4U A45C — higher, 0.939
- C4G G25C — higher, 0.982
- C4G C29U A36C A40U C55G — lower, ≤ 0.5
- C4G A43C C55A A57C — lower, ≤ 0.5
- C4G G51C U64A — lower, ≤ 0.5
- C4G G17A C34A A43G — higher, 0.633
- C4G U8C — higher, 0.89
- C4G U8G U35C U53G — lower, ≤ 0.5
- C4U A37G — higher, 0.875
- C4G U7G G9A A20G C22A G41A — lower, ≤ 0.5
- C4G G17A C22A G38A C49U U53C — lower, ≤ 0.5
- C4G G6C U8G G17A U32C — lower, ≤ 0.5
- C4G C24U A42C C46A U54A — higher, 0.623
- C4G C34U C49A U54C A69U — lower, ≤ 0.5
- C4G G50C — higher, 0.679
- C4G U7G C55G — lower, ≤ 0.5
- C4U A20U C22G — lower, 0.54
- C4G A36G G38A A40U — lower, ≤ 0.5
- C4G A15U A21G G48A G50C — lower, ≤ 0.5
- C4G U16C C31U A42G — lower, ≤ 0.5
- C4G C11U C33A U59C — higher, 0.707
- C4G C31A C33G G51C G52A C60G — lower, ≤ 0.5
- C4G C22G U64A A65U — lower, ≤ 0.5
- C4U — higher, 0.989
- C4G C31U — higher, 1.12
- C4G A40U C66G — higher, 0.624
- C4G C29G G58A — lower, 0.53
- C4U A36U A45C C61G A70C — higher, 0.852
- C4G U7G C29A A65C — lower, ≤ 0.5
- C4U C5G C66U — lower, 0.564
- C4G A20G G51C — higher, 0.66
- C4G C61A G67A — lower, 0.553
- C4G C24G — higher, 0.617
- C4G A20C U26G C33U G44C U59A — lower, ≤ 0.5
- C4G U7C C27A C66A A70U — lower, ≤ 0.5
- C4G G41A — higher, 0.768
- C4G U19C C29A C33G A45C — lower, ≤ 0.5
- C4G G25A U28C A36C C60U U64A C66U — lower, ≤ 0.5
- C4G U8C U59G — lower, ≤ 0.5
- C4G C5A U28G — lower, ≤ 0.5
- C4G U8C G48C — lower, 0.568
- C4G U35G A42C C66U — lower, ≤ 0.5
- C4G G23C C55U A70U — lower, ≤ 0.5
- C4G G38A G67A — lower, ≤ 0.5
- C4G A15G — higher, 0.732
- C4G A43U G44C — lower, 0.531
- C4G U7G C31U — lower, 0.56
- C4G G18A A21G G25A G51C — lower, ≤ 0.5
- C4U A15G C22U G44C — lower, ≤ 0.5
- C4U C5G C29G C31G A37C C66A — higher, 0.66
- C4G A65U G68U — higher, 1.11
- C4G C24U A45C — higher, 0.6
- C4G C11G G50A — lower, ≤ 0.5
- C4G U8C C22G A42C — lower, ≤ 0.5
- C4U A20U U53C C61U — higher, 0.627
- C4G G10C C27G A37G G39A — lower, ≤ 0.5
- C4G C5A U16A G17A G50A — lower, ≤ 0.5
- C4U A21G A70U — higher, 0.78
- C4U C11G C29A U54A U59G — lower, ≤ 0.5
- C4G C22U C30U C33U A45C — lower, ≤ 0.5
- C4U A37C G41C — higher, 0.577
- C4U A14U G50C G51C G56A — lower, ≤ 0.5
- C4G C22A C27U G63C — higher, 0.735
- C4U A15U C30A A40G C66U A70G — lower, ≤ 0.5
- C4G C11A G17A A20G C27U A43U C49G C60U G68A — lower, ≤ 0.5
- C4G A15C U26G G41C A69U — lower, ≤ 0.5
- C4U C5G C29G C31G A37C U54A — lower, ≤ 0.5
- C4G U8G C24A C31G G50A — higher, 0.594
- C4G C11A A14U C22A C24G — lower, ≤ 0.5
- C4G G9C G41A — lower, ≤ 0.5
- C4U C5A C66U — higher, 0.61
- C4U A14G A36C C46G C61G — lower, 0.544
- C4U A36U A40C — higher, 0.64
- C4G C5U U13A A40C G58A G68C — lower, ≤ 0.5
- C4G U19G A43U — lower, ≤ 0.5
- C4G U16A A21C C24G A37U C55U — lower, ≤ 0.5
- C4G C30A C34U A37G — lower, ≤ 0.5
- C4G A36U C46G C62A A69C — lower, ≤ 0.5
- C4U A21G C46A G68U — lower, 0.574
- C4G C11A U32G A36G — lower, ≤ 0.5
- C4G C24G G58C — lower, ≤ 0.5
- C4U A14G C34G — lower, ≤ 0.5
- C4G U19C C24U — higher, 0.619
- C4G G17A G56C C60G C66U — lower, ≤ 0.5
- C4G C27U G58C — higher, 0.71
- C4G C30G — higher, 0.713
- C4U A14G — higher, 0.856
- C4U C11G A20G C34U — lower, ≤ 0.5
- C4G G12C C46U — lower, ≤ 0.5
- C4U A15C A65U A69U — lower, ≤ 0.5
- C4G C5A U19A C24G C29G C66U — lower, ≤ 0.5
- C4U A40U G58C — higher, 0.734
- C4G G58C C66U — higher, 0.73
- C4U A37U A43U — lower, ≤ 0.5
- C4G C5U A37U — lower, ≤ 0.5
- C4G G25A C66A — lower, ≤ 0.5
- C4G G17A G58C C60U A69U — lower, ≤ 0.5
- C4G C29A C33G A45C — higher, 0.588
- C4G C11A C31U A40C — lower, ≤ 0.5
- C4G G18C C24G C29G — lower, ≤ 0.5
- C4G A14U A20G A21C — lower, 0.55
- C4G U7G A36C — lower, ≤ 0.5
- C4G U16C A36U — lower, ≤ 0.5
- C4G G9A G39A G63A — lower, ≤ 0.5
- C4G G41A A43C — lower, ≤ 0.5
- C4U A21G C46A C62U — higher, 0.691
- C4U A15C C30G G56A A69C A70G — lower, ≤ 0.5
- C4U A20C C55A — higher, 0.721
- C4G C29A C34U A36U G50A — lower, 0.568
- C4U A42C A45G C66A A69U — lower, ≤ 0.5
- C4U A36C C61A — higher, 0.705
- C4G A45G G68C — lower, 0.567
- C4U C5G A40G G51C U59A C61A A69U — lower, ≤ 0.5
- C4G G39C A45G A57C A65U C66U — higher, 0.796
- C4G C46A — higher, 0.915
- C4G C46U — higher, 0.861
- C4G A21G C31G C33G — lower, ≤ 0.5
- C4G G52C — higher, 0.655
- C4G C5A A21U C34G — lower, ≤ 0.5
- C4U C11G C29A U54A A57U — lower, ≤ 0.5
- C4G G38A — higher, 0.692
- C4G G38C — higher, 0.763
- C4G C24G G41C — lower, ≤ 0.5
- C4U C5G C29G C31G A37C — higher, 0.627
- C4U A15G C33A U59C C60U — lower, ≤ 0.5
- C4U A40G — higher, 0.997
- C4U A57U — higher, 0.635
- C4G C11U A14U G23A C62A — lower, ≤ 0.5
- C4G G25A G51A — lower, ≤ 0.5
- C4G G25C C46U G50A — higher, 0.636
- C4G G12C — higher, 0.676
- C4G C5U C30U G39A — lower, ≤ 0.5
- C4G U16C G41C C62U — lower, ≤ 0.5
- C4U C11G C29U — lower, ≤ 0.5
- C4U A20G C61A — lower, 0.512
- C4U C5G A37C — lower, ≤ 0.5
- C4G C11G C31G G48A C55A C62A — lower, ≤ 0.5
- C4G C24G G25A U35A G51C — lower, ≤ 0.5
- C4U A15C C34A G63C — lower, ≤ 0.5
- C4G C31A C61U — lower, ≤ 0.5
- C4G G12U A14C C49G A57U C61G — lower, ≤ 0.5
- C4U A57U C61U — higher, 0.605
